Compound activity deposited in PubChem BioAssay by The Scripps Research Institute Molecular Screening Center.
Most compounds without a hit are left out; they make up all but 0.55% or so of the library.
OXTR agonist – agonists of human oxytocin receptor; CHO-OTR cells, Fluo-8 calcium fluorescence; normalized: DMSO 0%, oxytocin 100%; actives 0.32% (n = 320,000); activation, % at 3 µM; P30559;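 active means activation above the mean of all tested compounds plus 3 SD, cutoff set per screening run, cut at about 20% in these data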;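 further: peak over basal fluorescence ratio from a 100 s FLIPR kinetic read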
Target sequence (P30559 whole entry, looked up): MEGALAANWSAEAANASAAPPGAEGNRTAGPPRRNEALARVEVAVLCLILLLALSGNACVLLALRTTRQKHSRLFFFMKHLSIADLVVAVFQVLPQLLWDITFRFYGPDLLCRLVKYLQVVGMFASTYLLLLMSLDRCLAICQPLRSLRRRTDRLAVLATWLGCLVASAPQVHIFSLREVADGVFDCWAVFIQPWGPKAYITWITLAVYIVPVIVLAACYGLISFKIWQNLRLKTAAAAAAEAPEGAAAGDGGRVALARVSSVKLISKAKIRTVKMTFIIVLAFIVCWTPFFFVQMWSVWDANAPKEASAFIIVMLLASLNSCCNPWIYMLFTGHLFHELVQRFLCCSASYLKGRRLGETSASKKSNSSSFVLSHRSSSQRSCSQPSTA
TRPML3 agonist – agonists of human TRPML3 channel. Q8TDD5. activation, % at 3 µM. HEK293 TRPML3-YFP, Fluo-8 calcium fluorescence; 100% = the carbachol control signal. actives 0.29% (n = 220,000). AID 1448;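 active means activation above its plate's cutoff, the mean activation of the plate's test wells plus 3 SD, cut at about 12% in these data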
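Test system: TRPML3-YFP stable HEK293 cells. Doses: single point at 3 µM. Incubation: dye loading 1 h 37 °C then 30 min ambient, 125 s read. Signal: Fluo-8 calcium dye fluorescence, ex 470-495, em 515-575 nm. Measure: percent activation from peak-to-basal fluorescence ratio, scaled between DMSO and carbachol.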
V1R ag counter – counter-screen for oxytocin receptor agonists: human V1a receptor agonists; AID 2797; actives 0.25% (n = 320,000); CHO-V1R cells, Fluo-8 calcium fluorescence, agonist mode; 0% DMSO, 100% 3 nM vasopressin; activation, % at 3 µM; P37288;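 active means activation above the mean activation of all tested compounds plus 3 SD, per screening run, cut at about 20% in these data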;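 further: signal is peak over basal fluorescence ratio across a 100 second FLIPR read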
TRPN1 ag – zebrafish TRPN1 (NompC) channel agonism. HEK293 zebrafish TRPN1-YFP, Fluo-8 calcium fluorescence; 100% = response to 87 µM carbachol. activation, % at 3 µM. actives 0.18% (n = 220,000);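 active means activation above its plate's cutoff, the mean activation of test wells on that plate plus 3 SD, cut at about 19% in these data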
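Material: zebrafish TRPN1-YFP in HEK293 cells. Doses: one dose of 3 µM, 0.3% DMSO. Incubation: dye 1 h 37 °C plus 30 min RT. Measured by: intracellular calcium fluorescence with Fluo-8.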
OXTR potentiator – potentiates the human oxytocin receptor response. actives 0.061% (n = 320,000). AID 2445. P30559. activation, % at 3 µM. CHO-OTR cells, Fluo-8 calcium fluorescence, potentiator mode; 0% = oxytocin EC15, 100% = EC100;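 active means activation above that plate's cutoff, the mean activation of tested compounds plus 3 SD, cut at about 6.6% in these data, passing the limit was not always enough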
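Assay system: CHO cell line stably expressing human OTR. Reagent: EC15 oxytocin agonist. Dosing: single dose, 3.0 µM nominal final compound concentration. Timing: compound 6 min at room temperature before oxytocin, 100 s read. Signal: kinetic Fluo-8 calcium fluorescence. Controls: oxytocin EC15 low and EC100 high.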
Numbers stand for hits; n = inactive; x = not tested or not shown; + = active, no number.

SMILES	OXTR agonist	TRPML3 agonist	V1R ag counter	TRPN1 ag	OXTR potentiator
CCCCN1C(=O)/C(=C/C=C2/CC(C)(C)CN2C)SC1=S	52	14	66	26	n
O=C(CN1C(=O)NC2(CCCC2)C1=O)OCCOc1ccc(Br)cc1	n	x	n	x	n
Cc1noc(C)c1S(=O)(=O)N(C)C[C@H]1Oc2ccc(NC(=O)NC(C)C)cc2C(=O)N([C@H](C)CO)C[C@@H]1C	n	x	n	x	n
Cn1c(N)c(-c2ccccc2)c2ccc([N+](=O)[O-])cc2c1=O	46	x	51	x	n
N#C/C(=N\Nc1ccc(Cl)cc1)C(N)=S	n	16	n	25	n
CC(C)Cc1nc(SCC(=O)N2CCCC2)c2c(=O)n(C)c(=O)n(C)c2n1	n	x	n	x	n
CCN(CC)c1ccc(/C=C(/C#N)c2nc3ccccc3[nH]2)c(OC(C)C)c1	51	15	44	24	n
Cc1ccc(CN(Cc2ccccc2)C(=S)NCC(=O)NCc2cccnc2)o1	n	n	n	n	n
O=[N+]([O-])c1ccc(/C=C/C2=NN(c3ccccc3)C(c3ccco3)C2)cc1 (stereo unspecified)	34	n	27	n	n
N#Cc1c(NC(=S)NC(=O)c2ccccc2)sc2c1CCN(CCc1ccccc1)C2	28	14	57	24	n
NC(CCCCc1ccccc1)c1cccc2ccccc12 (stereo unspecified)	21	x	n	x	n
CC(=O)[C@]1(O)Cc2c(O)c3c(c(O)c2[C@@H](O[C@H]2C[C@H](N)[C@H](O)[C@H](C)O2)C1)C(=O)c1ccccc1C3=O	77	x	40	x	n
COc1cccc2c1C(=O)c1c(O)c3c(c(O)c1C2=O)C[C@@](O)(C(C)=O)C[C@@H]3O[C@H]1C[C@H](N)[C@H](O)[C@H](C)O1	x	n	x	n	x
Cc1ccc(N/N=C(\C#N)C(N)=S)cc1C	n	13	n	24	n
Cc1cnc(NC(=O)CSc2ncc(-c3ccccc3)n2Cc2ccco2)s1	26	n	30	n	n
Cc1ccc(C2(C)NC(=O)N(CC(=O)Nc3cccnc3Cl)C2=O)cc1 (stereo unspecified)	n	n	n	n	n
Cc1nnc(SCC(=O)N(CC(C)C)C2CCS(=O)(=O)C2)s1 (stereo unspecified)	n	x	n	x	n
CCN(CC)c1ccc(C(=O)O)cc1	n	n	n	n	n
COc1ccc2nc(NC(=O)CSc3nc(SC)ns3)sc2c1	n	n	n	n	n
CCOC(=O)Cn1c(=NC(=O)CSC(C)=O)sc2cc(OC)ccc21	n	n	n	n	n
COc1cc(/C=C2\SC(=S)N(NS(=O)(=O)c3ccccc3)C2=O)ccc1O	24	17	41	25	n
CCc1ccc(OCCNc2cc(N3CCNC(C)C3)ccc2[N+](=O)[O-])cc1 (stereo unspecified)	n	x	n	x	n
Cc1ccc(NS(=O)(=O)c2ccc(C(=O)NCc3ccccn3)cc2)cc1	25	x	31	x	n
Cc1ccc(N/C(=C\C(=O)c2ccccc2)C(=O)O)cc1	n	n	n	n	n
C=CCn1c2ccccc2c(=O)c2cc(C#Cc3ccccn3)ccc21	n	x	n	x	n
SMILES	OXTR agonist	TRPML3 agonist	V1R ag counter	TRPN1 ag	OXTR potentiator
O=[N+]([O-])c1ccc(C2=NN(c3ccccc3)C(c3ccco3)C2)cc1 (stereo unspecified)	x	12	x	24	x
COc1cc(C(=O)OCC(=O)Nc2ccc(N3CCOCC3)cc2)ccc1OCC(C)C	n	x	n	x	n
O=C(Nc1ncc(S(=O)(=O)c2ccc([N+](=O)[O-])cc2)s1)c1ccccc1F	33	n	41	n	n
COc1ccc(NC(=O)CSc2nc(N)c(NC(=O)c3ccccc3F)c(=O)[nH]2)cc1	n	x	n	x	n
C=C1CC2C=C(NC(C)=O)CC(C1)C2 (stereo unspecified)	n	n	n	n	n
Cc1ccc(C2=NN(S(=O)(=O)c3ccccc3)C(c3ccco3)C2)cc1 (stereo unspecified)	n	x	n	x	n
Nc1c(C(=O)c2ccc(Cl)cc2)sc2nsc(SCCN3CCOCC3)c12	n	n	n	23	n
COc1ccc(OC)c(/C=C2/Sc3ccccc3C2=O)c1	24	n	28	n	n
